pIC50: −log10 of the molar value.
Key:
MAP4K5 = MAP4K5 (Homo sapiens, UniProt Q9Y4K4); test: kinase panel; assay type: biochemical
PAK5 = PAK5 (Homo sapiens, UniProt Q9P286); test: kinase panel; assay type: biochemical
CK1-GAMMA2 = CK1-GAMMA2 (Homo sapiens, UniProt P78368); test: kinase panel; assay type: biochemical
MAPKAPK2 = MAPKAPK2 (Homo sapiens, UniProt P49137); test: kinase panel; assay type: biochemical
GSK-3-ALPHA = GSK-3-ALPHA (Homo sapiens, UniProt P49840); test: kinase panel; assay type: biochemical
PHK-GAMMA1 = PHK-GAMMA1 (Homo sapiens, UniProt Q16816); test: kinase panel; assay type: biochemical
RSK4 = RSK4 (Homo sapiens, UniProt Q9UK32); test: kinase panel; assay type: biochemical
RSK4, sequence (Q9UK32 whole entry): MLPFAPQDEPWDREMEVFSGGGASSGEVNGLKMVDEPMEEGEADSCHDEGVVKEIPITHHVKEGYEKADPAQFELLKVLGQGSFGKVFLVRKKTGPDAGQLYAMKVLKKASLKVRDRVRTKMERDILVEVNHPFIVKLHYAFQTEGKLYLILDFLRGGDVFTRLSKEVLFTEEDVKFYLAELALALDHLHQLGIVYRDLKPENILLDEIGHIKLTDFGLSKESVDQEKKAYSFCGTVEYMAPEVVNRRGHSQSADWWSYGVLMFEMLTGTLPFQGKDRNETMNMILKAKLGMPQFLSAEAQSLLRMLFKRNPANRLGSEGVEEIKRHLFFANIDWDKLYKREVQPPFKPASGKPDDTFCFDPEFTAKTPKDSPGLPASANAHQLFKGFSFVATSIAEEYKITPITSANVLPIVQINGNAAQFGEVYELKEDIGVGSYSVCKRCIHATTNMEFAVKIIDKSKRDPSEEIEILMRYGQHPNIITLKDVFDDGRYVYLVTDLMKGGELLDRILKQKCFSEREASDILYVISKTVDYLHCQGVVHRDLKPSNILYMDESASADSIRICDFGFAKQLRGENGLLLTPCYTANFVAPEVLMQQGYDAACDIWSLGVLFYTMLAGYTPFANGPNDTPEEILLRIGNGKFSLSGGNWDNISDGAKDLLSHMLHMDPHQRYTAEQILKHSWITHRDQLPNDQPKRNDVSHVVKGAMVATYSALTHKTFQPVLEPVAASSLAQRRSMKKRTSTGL

AURORA-A = AURORA-A (Homo sapiens, UniProt O14965); test: kinase panel; assay type: biochemical
AURORA-A, sequence (O14965 whole entry): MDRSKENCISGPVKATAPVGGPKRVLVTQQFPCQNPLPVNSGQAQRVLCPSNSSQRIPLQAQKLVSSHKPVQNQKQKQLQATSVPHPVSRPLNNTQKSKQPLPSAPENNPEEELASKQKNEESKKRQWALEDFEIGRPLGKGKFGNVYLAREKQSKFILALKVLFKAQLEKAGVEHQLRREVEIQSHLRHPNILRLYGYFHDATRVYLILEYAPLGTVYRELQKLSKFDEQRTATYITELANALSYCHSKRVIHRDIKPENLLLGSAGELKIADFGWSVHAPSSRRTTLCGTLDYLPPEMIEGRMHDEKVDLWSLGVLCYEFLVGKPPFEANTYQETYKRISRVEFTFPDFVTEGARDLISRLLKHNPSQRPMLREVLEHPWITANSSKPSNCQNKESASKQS

HIPK1 = HIPK1 (Homo sapiens, UniProt Q86Z02); test: kinase panel; assay type: biochemical
PI3K-DELTA = PI3K-DELTA (Homo sapiens, UniProt O00329); test: kinase panel; assay type: biochemical
AURORA-B = AURORA-B (Homo sapiens, UniProt Q96GD4); test: kinase panel; assay type: biochemical
DAPK3 = DAPK3 (Homo sapiens, UniProt O43293); test: kinase panel; assay type: biochemical
DCAMKL2 = DCAMKL2 (Homo sapiens, UniProt Q8N568); test: kinase panel; assay type: biochemical
SNF1LK2 = SNF1LK2 (Homo sapiens, UniProt Q9H0K1); test: kinase panel; assay type: biochemical
DYRK1B = DYRK1B (Homo sapiens, UniProt Q9Y463); test: kinase panel; assay type: biochemical
MRCK-BETA = MRCK-BETA (Homo sapiens, UniProt Q9Y5S2); test: kinase panel; assay type: biochemical
MSK2 = MSK2 (Homo sapiens, UniProt O75676); test: kinase panel; assay type: biochemical
SRPK1 = SRPK1 (Homo sapiens, UniProt Q96SB4); test: kinase panel; assay type: biochemical
EGFR = EGFR (Homo sapiens, UniProt P00533); test: kinase panel; assay type: biochemical
SRPK2 = SRPK2 (Homo sapiens, UniProt P78362); test: kinase panel; assay type: biochemical
IRAK1 = IRAK1 (Homo sapiens, UniProt P51617); test: kinase panel; assay type: biochemical
IRAK1, sequence (P51617 whole entry): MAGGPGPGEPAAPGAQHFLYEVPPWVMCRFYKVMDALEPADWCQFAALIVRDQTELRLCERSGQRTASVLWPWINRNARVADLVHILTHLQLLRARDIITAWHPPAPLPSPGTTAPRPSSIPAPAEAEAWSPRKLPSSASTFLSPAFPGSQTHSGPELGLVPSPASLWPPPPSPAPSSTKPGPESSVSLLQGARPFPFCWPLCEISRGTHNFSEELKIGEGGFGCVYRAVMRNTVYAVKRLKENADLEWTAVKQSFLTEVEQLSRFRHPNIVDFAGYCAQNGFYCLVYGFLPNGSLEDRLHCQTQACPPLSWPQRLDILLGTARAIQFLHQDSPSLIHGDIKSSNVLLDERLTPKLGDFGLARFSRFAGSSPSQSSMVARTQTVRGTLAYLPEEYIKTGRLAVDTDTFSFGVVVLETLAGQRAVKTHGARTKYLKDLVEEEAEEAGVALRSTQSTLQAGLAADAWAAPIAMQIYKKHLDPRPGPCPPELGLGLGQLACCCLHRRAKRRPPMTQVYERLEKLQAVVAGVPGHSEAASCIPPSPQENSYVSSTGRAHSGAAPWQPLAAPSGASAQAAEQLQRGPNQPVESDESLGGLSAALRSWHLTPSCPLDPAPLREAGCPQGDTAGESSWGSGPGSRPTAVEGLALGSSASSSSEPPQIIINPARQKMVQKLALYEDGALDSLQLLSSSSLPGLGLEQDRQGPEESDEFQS

MST1 = MST1 (Homo sapiens, UniProt Q13043); test: kinase panel; assay type: biochemical
MST1, sequence (Q13043 whole entry): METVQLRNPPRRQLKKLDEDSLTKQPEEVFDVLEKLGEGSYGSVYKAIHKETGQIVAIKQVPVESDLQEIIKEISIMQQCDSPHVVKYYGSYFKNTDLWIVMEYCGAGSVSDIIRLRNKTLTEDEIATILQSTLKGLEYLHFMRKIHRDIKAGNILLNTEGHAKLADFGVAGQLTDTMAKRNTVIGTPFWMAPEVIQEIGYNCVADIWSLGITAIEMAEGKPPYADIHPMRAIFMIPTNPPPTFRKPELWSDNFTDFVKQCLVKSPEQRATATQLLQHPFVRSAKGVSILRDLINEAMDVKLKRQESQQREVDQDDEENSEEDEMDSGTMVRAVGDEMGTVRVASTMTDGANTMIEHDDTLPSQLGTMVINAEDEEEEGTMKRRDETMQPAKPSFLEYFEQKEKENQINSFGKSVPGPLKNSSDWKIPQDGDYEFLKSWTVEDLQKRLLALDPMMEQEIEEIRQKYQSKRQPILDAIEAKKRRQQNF

SYK = SYK (Homo sapiens, UniProt P43405); test: kinase panel; assay type: biochemical
PKC-GAMMA = PKC-GAMMA (Homo sapiens, UniProt P05129); test: kinase panel; assay type: biochemical
ITK = ITK (Homo sapiens, UniProt Q08881); test: kinase panel; assay type: biochemical
CAMK2B = CAMK2B (Homo sapiens, UniProt Q13554); test: kinase panel; assay type: biochemical
EPH-B3 = EPH-B3 (Homo sapiens, UniProt P54753); test: kinase panel; assay type: biochemical
EPH-B3, sequence (P54753 34-998): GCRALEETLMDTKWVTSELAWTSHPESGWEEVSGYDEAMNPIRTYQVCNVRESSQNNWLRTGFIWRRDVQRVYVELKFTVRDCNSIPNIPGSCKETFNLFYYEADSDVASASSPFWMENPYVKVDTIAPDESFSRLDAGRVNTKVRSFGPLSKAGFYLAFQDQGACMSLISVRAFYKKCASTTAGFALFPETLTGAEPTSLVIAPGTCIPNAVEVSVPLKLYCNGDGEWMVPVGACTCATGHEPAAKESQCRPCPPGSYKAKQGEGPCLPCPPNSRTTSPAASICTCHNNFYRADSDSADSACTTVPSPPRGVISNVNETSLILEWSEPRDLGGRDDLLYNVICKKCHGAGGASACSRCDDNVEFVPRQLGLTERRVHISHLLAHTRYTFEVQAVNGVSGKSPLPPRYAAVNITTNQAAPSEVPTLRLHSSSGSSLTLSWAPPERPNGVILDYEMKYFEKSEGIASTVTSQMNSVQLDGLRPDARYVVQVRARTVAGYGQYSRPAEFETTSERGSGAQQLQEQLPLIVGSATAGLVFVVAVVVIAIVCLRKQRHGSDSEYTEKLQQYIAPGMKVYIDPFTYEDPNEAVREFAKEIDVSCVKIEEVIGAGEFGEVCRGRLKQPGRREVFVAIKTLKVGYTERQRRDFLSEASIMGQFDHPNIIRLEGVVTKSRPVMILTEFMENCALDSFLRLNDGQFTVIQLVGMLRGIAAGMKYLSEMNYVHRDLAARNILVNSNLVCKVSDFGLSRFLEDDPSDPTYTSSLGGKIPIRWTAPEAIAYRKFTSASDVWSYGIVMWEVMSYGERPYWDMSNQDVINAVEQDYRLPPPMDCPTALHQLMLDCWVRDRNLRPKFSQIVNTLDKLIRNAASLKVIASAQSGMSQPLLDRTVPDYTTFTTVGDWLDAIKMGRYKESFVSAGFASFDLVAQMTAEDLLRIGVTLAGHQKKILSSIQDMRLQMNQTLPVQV

CDK2-CYCLINA = CDK2-CYCLINA (Homo sapiens, UniProt P24941); test: kinase panel; assay type: biochemical
P38-BETA = P38-BETA (Homo sapiens, UniProt Q15759); test: kinase panel; assay type: biochemical
CDK6-CYCLIND3 = CDK6-CYCLIND3 (Homo sapiens, UniProt Q00534); test: kinase panel; assay type: biochemical
Muscarinic M1 receptor = Muscarinic M1 receptor (Homo sapiens, UniProt P11229); test: Muscarinic M1 receptor assay; assay type: binding
Muscarinic M2 = Muscarinic M2 (Homo sapiens, UniProt P08172); test: Muscarinic M2 calcium flux assay with ATP priming; assay type: cell-based
Phosphodiesterase 3 = Phosphodiesterase 3 (Homo sapiens, UniProt Q14432); test: Phosphodiesterase 3 assay; assay type: biochemical
[1] = molecular target: Pregnane X Receptor (PXR; SXR) (Homo sapiens, UniProt O75469); test: Pregnane X Receptor; assay type: binding
Progesterone Receptor = Progesterone Receptor (Homo sapiens, UniProt P06401); test: Progesterone Receptor agonist assay; assay type: cell-based
Progesterone Receptor, sequence (P06401 whole entry, species assumed): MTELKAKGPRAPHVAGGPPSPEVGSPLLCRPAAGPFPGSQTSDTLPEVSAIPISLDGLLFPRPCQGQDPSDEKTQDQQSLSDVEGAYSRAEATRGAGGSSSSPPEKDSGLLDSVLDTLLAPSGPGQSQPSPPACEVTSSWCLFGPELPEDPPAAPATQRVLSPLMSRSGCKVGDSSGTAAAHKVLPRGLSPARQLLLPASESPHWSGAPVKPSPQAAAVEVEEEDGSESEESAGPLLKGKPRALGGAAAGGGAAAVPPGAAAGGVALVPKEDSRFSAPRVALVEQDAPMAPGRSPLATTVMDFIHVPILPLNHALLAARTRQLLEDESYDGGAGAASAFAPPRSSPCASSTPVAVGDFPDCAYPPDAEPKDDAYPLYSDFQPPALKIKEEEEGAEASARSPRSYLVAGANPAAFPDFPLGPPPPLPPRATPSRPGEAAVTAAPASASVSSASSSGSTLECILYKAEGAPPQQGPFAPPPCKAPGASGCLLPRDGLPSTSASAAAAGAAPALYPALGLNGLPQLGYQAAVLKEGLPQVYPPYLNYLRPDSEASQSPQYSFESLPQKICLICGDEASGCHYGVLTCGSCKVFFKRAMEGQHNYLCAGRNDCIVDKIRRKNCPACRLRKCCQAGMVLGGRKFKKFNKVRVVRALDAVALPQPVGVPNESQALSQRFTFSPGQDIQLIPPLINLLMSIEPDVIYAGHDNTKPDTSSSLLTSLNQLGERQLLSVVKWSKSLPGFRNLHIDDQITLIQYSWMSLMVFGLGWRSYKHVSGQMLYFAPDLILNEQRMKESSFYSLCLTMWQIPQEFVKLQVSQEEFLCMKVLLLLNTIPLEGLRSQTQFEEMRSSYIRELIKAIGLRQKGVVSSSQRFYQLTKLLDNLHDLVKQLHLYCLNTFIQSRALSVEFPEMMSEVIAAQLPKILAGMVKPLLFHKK

[2] = test system: exon19del/T790M EGFR Ba/F3 cells; test: Ba/F3 cell proliferation; assay type: cell-based; conditions: EAI045 with cetuximab (10 μg/ml)
Method in brief: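 Ba/F3 cells, either parental or stably expressing mutant EGFR lines described earlier, were exposed to the test compound for 72 hours. Cell numbers were set empirically. Growth was read by MTS assay. Each point was run in six wells, and each experiment was repeated at least three times. Curves were fitted by non-linear regression to a sigmoidal dose response.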

[3] = test system: exon19del/T790M EGFR mutant lung tumors (genetically engineered mice); test: Mouse efficacy study, tumor volume by MRI; assay type: in vivo; conditions: EAI045 60 mg/kg with cetuximab 1 mg I.P. every other day
Method in brief: (§1)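 Transgenic lung tumors were induced at 6 weeks of age: exon19del/T790M mice by doxycycline diet, L858R/T790M/C797S mice by intranasal Ad-Cre. The test compound in 10% NMP/90% PEG-300 was given at 60 mg/kg daily by oral gavage. […] MRI ran at baseline and every 2 weeks, and tumor volume was quantified in 3D at 4 weeks. Cohorts were non-blinded and not randomized.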

[4] = test system: L858R/T790M/C797S mutant lung tumors (genetically engineered mice); test: Mouse efficacy study, tumor volume by MRI; assay type: in vivo; conditions: EAI045 and cetuximab
Method in brief: as §1

PAK5, sequence (Q9P286 whole entry): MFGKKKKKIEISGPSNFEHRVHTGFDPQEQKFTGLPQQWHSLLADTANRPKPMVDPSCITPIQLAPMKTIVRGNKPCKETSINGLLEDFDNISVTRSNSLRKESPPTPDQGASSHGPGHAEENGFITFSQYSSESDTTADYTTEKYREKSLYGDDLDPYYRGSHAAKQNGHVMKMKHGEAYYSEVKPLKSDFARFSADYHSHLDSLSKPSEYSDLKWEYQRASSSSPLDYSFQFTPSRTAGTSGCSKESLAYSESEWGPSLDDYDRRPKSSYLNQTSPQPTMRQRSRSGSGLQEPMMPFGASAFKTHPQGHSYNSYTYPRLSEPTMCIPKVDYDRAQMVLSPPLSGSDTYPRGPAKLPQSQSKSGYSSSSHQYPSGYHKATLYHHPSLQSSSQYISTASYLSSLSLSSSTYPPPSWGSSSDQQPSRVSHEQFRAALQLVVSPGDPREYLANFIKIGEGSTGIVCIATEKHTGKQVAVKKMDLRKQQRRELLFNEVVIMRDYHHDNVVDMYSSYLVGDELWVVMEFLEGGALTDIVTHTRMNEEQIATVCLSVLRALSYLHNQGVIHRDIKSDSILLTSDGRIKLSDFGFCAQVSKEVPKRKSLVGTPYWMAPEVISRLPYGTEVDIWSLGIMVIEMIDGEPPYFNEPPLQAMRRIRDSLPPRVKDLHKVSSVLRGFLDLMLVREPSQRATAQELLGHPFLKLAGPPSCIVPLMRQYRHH

SMILES: O=C(Nc1nccs1)C(c1cc(F)ccc1O)N1Cc2ccccc2C1=O (centres unmarked) [EAI045, 2-(5-fluoro-2-hydroxyphenyl)-2-(1-oxo-2,3-dihydro-1H-isoindol-2-yl)-N-(1,3-thiazol-2-yl)acetamide]
- inhibition at 1 µM (MAP4K5): 13%
- inhibition at 1 µM (PAK5): 0%
- inhibition at 1 µM (CK1-GAMMA2): 0%
- inhibition at 1 µM (MAPKAPK2): 0%
- inhibition at 1 µM (GSK-3-ALPHA): 6%
- inhibition at 1 µM (PHK-GAMMA1): 0%
- inhibition at 1 µM (RSK4): 0%
- inhibition at 1 µM (AURORA-A): 0%
- inhibition at 1 µM (HIPK1): 1%
- inhibition at 1 µM (PI3K-DELTA): 0%
- inhibition at 1 µM (AURORA-B): 4%
- inhibition at 1 µM (DAPK3): 1%
- inhibition at 1 µM (DCAMKL2): 0%
- inhibition at 1 µM (SNF1LK2): 0%
- inhibition at 1 µM (DYRK1B): 2%
- inhibition at 1 µM (MRCK-BETA): 0%
- inhibition at 1 µM (MSK2): 2%
- inhibition at 1 µM (SRPK1): 0%
- inhibition at 1 µM (EGFR): 7%
- inhibition at 1 µM (SRPK2): 10%
- inhibition at 1 µM (IRAK1): 4%
- inhibition at 1 µM (MST1): 0%
- inhibition at 1 µM (SYK): 0%
- inhibition at 1 µM (PKC-GAMMA): 0%
- inhibition at 1 µM (ITK): 0%
- inhibition at 1 µM (CAMK2B): 0%
- inhibition at 1 µM (EPH-B3): 0%
- inhibition at 1 µM (CDK2-CYCLINA): 1%
- inhibition at 1 µM (P38-BETA): 0%
- inhibition at 1 µM (CDK6-CYCLIND3): 2%
- pIC50 (Muscarinic M1 receptor): < 4.52
- pIC50 (Muscarinic M2): < 4.52
- pIC50 (Phosphodiesterase 3): < 4.52
- pIC50 [1]: 5.15
- pIC50 (Progesterone Receptor): < 4.52
- proliferation [2]: not inhibited
- tumor response [3]: failed to respond
- tumor response [4]: marked tumor shrinkage

Source: publication PMC4929832 (Nature, 2016)
